The species entered for test [1] is Rattus norvegicus. The experiment in a line: Saluretic activity in the rat measured as concentration of Na+ in urine. It counts as functional. The essentials: (§1)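 Rats deprived of food 24 h, water ad libitum, dosed 50 mg/kg by stomach tube as suspension in 2% starch, no extra water load. Groups of three in diuresis funnels; urine over first 5 h collected. Na⁺ and K⁺ by flame photometry, Cl⁻ argentometrically; expressed as mequiv/kg.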

The species entered for test [2] is Rattus norvegicus. The experiment in a line: Diuretic activity in the rats, determined by a modified Lipschitz test. It counts as functional, Urine. The essentials:
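Modified Lipschitz test: rats deprived of water 24 h, grouped in threes of similar weight in diuresis funnels. Oral dose of 50 mg/kg, suspended in 2% starch solution, by stomach tube.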

The species named for test [3] is Rattus norvegicus. In words: Saluretic activity in the rat measured as concentration of chloride in urine. It counts as functional. The essentials: as §1
For test [4], the species on record is Rattus norvegicus. In words: Saluretic activity in the rat measured as concentration of K+ in urine. It counts as functional. The essentials: as §1

For the compound `NS(=O)(=O)c1cc(S(=O)(=O)[O-])c(NCc2ccco2)cc1Oc1cccc(Cl)c1.[K+]`, the results for the Saluretic activity in the test listed under Rattus norvegicus [1], in the test filed under Rattus norvegicus [3] and in the test listed under Rattus norvegicus [4] were 3.8 m equiv 5hr-1 kg-1, 5.1 m equiv 5hr-1 kg-1 and 2 m equiv 5hr-1 kg-1, respectively. In the test filed under Rattus norvegicus [2], the Diuretic activity is 2 mL/kg.
On the same counts, the results for `CN(c1ccccc1)c1cc(NCc2ccco2)c(S(=O)(=O)[O-])cc1S(N)(=O)=O.[K+]` are 6.3 m equiv 5hr-1 kg-1, 7.4 m equiv 5hr-1 kg-1, 1.7 m equiv 5hr-1 kg-1 and 3.1 mL/kg.
`NS(=O)(=O)c1cc(S(=O)(=O)[O-])c(NCc2ccco2)cc1Nc1ccc(Cl)cc1.[Na+]`: the Saluretic activity came to 0.4 m equiv 5hr-1 kg-1 in the test listed under Rattus norvegicus [1], 0.5 m equiv 5hr-1 kg-1 in the test listed under Rattus norvegicus [3] and 0.4 m equiv 5hr-1 kg-1 in the test listed under Rattus norvegicus [4]. In the test listed under Rattus norvegicus [2], this compound yielded a Diuretic activity of 0.4 mL/kg.
Consider `CCN(c1ccccc1)c1cc(NCc2ccco2)c(S(=O)(=O)[O-])cc1S(N)(=O)=O.[Na+]`, for which the Saluretic activity in the test listed under Rattus norvegicus [1] came to 0.4 m equiv 5hr-1 kg-1; in the test listed under Rattus norvegicus [3], 0.3 m equiv 5hr-1 kg-1; in the test listed under Rattus norvegicus [4], 1 m equiv 5hr-1 kg-1. The Diuretic activity in the test filed under Rattus norvegicus [2] is 0.8 mL/kg.
The matching figures for `CC(C)(C)S(=O)(=O)c1cc(NCc2ccco2)c(S(=O)(=O)[O-])cc1S(N)(=O)=O.[K+]`: 3.3 m equiv 5hr-1 kg-1, 4.3 m equiv 5hr-1 kg-1, 1.8 m equiv 5hr-1 kg-1 and 2.5 mL/kg.
On the same counts, the results for `NS(=O)(=O)c1cc(S(=O)(=O)[O-])c(NCc2ccco2)cc1Oc1ccccc1.[K+]` are 5 m equiv 5hr-1 kg-1, 7.1 m equiv 5hr-1 kg-1, 1.5 m equiv 5hr-1 kg-1 and 1.8 mL/kg.
Take `Cc1ccccc1Nc1cc(NCc2ccco2)c(S(=O)(=O)[O-])cc1S(N)(=O)=O.[Na+]`: the Saluretic activity in the test filed under Rattus norvegicus [1] was 0.7 m equiv 5hr-1 kg-1; in the test filed under Rattus norvegicus [3], 0.6 m equiv 5hr-1 kg-1; in the test listed under Rattus norvegicus [4], 1 m equiv 5hr-1 kg-1. This compound also came in with a Diuretic activity in the test filed under Rattus norvegicus [2] of 0.6 mL/kg.
Regarding `CCC(C)S(=O)(=O)c1cc(NCc2ccco2)c(S(=O)(=O)[O-])cc1S(N)(=O)=O.[Na+]` (stereo unspecified), the Saluretic activity was determined as 6.7 m equiv 5hr-1 kg-1 in the test listed under Rattus norvegicus [1], 8.5 m equiv 5hr-1 kg-1 in the test listed under Rattus norvegicus [3] and 1.9 m equiv 5hr-1 kg-1 in the test filed under Rattus norvegicus [4]. For the same compound, the Diuretic activity in the test filed under Rattus norvegicus [2] is 4.5 mL/kg.
As to `CC(C)CS(=O)(=O)c1cc(NCc2ccco2)c(S(=O)(=O)[O-])cc1S(N)(=O)=O.[Na+]`, the Saluretic activity in the test listed under Rattus norvegicus [1] is listed as 7.6 m equiv 5hr-1 kg-1; in the test filed under Rattus norvegicus [3], 8.1 m equiv 5hr-1 kg-1; in the test filed under Rattus norvegicus [4] it was 2.5 m equiv 5hr-1 kg-1. In the test filed under Rattus norvegicus [2], the Diuretic activity amounted to 2.8 mL/kg.
The matching figures for `N.NS(=O)(=O)c1cc(S(=O)(=O)O)c(NCc2ccco2)cc1Oc1ccccc1`: 6.6 m equiv 5hr-1 kg-1, 8.7 m equiv 5hr-1 kg-1, 2.4 m equiv 5hr-1 kg-1 and 4.2 mL/kg.
In the case of `CN(c1cc(NCc2ccco2)c(S(=O)(=O)[O-])cc1S(N)(=O)=O)C1CCCCC1.[K+]`, the Saluretic activity in the test listed under Rattus norvegicus [1] worked out at 0.4 m equiv 5hr-1 kg-1; in the test filed under Rattus norvegicus [3], 0.6 m equiv 5hr-1 kg-1; in the test filed under Rattus norvegicus [4], 1 m equiv 5hr-1 kg-1. The Diuretic activity in the test listed under Rattus norvegicus [2] is 0.8 mL/kg.
On the same counts, the results for `CCCS(=O)(=O)c1cc(NCc2ccco2)c(S(=O)(=O)[O-])cc1S(N)(=O)=O.[Na+]` are 1.8 m equiv 5hr-1 kg-1, 2.4 m equiv 5hr-1 kg-1, 1.3 m equiv 5hr-1 kg-1 and 2.9 mL/kg.
On the same counts, the results for `NS(=O)(=O)c1cc(S(=O)(=O)[O-])c(Cl)cc1NCc1ccco1.[Na+]` are 0.5 m equiv 5hr-1 kg-1, 1 m equiv 5hr-1 kg-1, 0.9 m equiv 5hr-1 kg-1 and 0.5 mL/kg.
Consider `CN(c1ccccc1)c1cc(NCc2ccco2)c(S(=O)(=O)[O-])cc1S(=O)(=O)N(C)C.[K+]`, for which the Saluretic activity is on record as 1 m equiv 5hr-1 kg-1 in the test filed under Rattus norvegicus [1], 1.5 m equiv 5hr-1 kg-1 in the test listed under Rattus norvegicus [3] and 1.2 m equiv 5hr-1 kg-1 in the test listed under Rattus norvegicus [4]. In the test listed under Rattus norvegicus [2], this compound returned a Diuretic activity of 1.6 mL/kg.
`NS(=O)(=O)c1cc(S(=O)(=O)[O-])c(NCc2ccco2)cc1S(=O)(=O)C1CCCCCC1.[Na+]`: the Saluretic activity was found to be 8.9 m equiv 5hr-1 kg-1 in the test listed under Rattus norvegicus [1], 9.9 m equiv 5hr-1 kg-1 in the test listed under Rattus norvegicus [3] and 2.8 m equiv 5hr-1 kg-1 in the test listed under Rattus norvegicus [4]. In addition, in the test filed under Rattus norvegicus [2], the Diuretic activity came to 4 mL/kg.
For `Cc1cccc(Nc2cc(NCc3ccco3)c(S(=O)(=O)[O-])cc2S(N)(=O)=O)c1.[Na+]`, the Saluretic activity is given as 0.6 m equiv 5hr-1 kg-1 in the test listed under Rattus norvegicus [1], 0.9 m equiv 5hr-1 kg-1 in the test listed under Rattus norvegicus [3] and 1.5 m equiv 5hr-1 kg-1 in the test filed under Rattus norvegicus [4]. In addition, in the test filed under Rattus norvegicus [2], the Diuretic activity was 0.8 mL/kg.
Turning to `NS(=O)(=O)c1cc(S(=O)(=O)[O-])c(NCc2ccco2)cc1Nc1ccccc1Cl.[Na+]`, the Saluretic activity was determined as 0.3 m equiv 5hr-1 kg-1 in the test listed under Rattus norvegicus [1], 0.6 m equiv 5hr-1 kg-1 in the test filed under Rattus norvegicus [3] and 0.8 m equiv 5hr-1 kg-1 in the test filed under Rattus norvegicus [4]. The Diuretic activity in the test listed under Rattus norvegicus [2] was found to be 1.1 mL/kg.
Take `NS(=O)(=O)c1cc(S(=O)(=O)[O-])c(S(=O)(=O)C2CCCCC2)cc1NCc1ccco1.[Na+]`: the Saluretic activity stood at 0.4 m equiv 5hr-1 kg-1 in the test listed under Rattus norvegicus [1], 1 m equiv 5hr-1 kg-1 in the test filed under Rattus norvegicus [3] and 1.1 m equiv 5hr-1 kg-1 in the test filed under Rattus norvegicus [4]. Moreover, in the test filed under Rattus norvegicus [2], the Diuretic activity was 0.8 mL/kg.
The matching figures for `CCOCCNc1cc(Cl)c(S(N)(=O)=O)cc1S(=O)(=O)[O-].[Na+]`: 0.2 m equiv 5hr-1 kg-1, 0.2 m equiv 5hr-1 kg-1, 0.2 m equiv 5hr-1 kg-1 and 0.4 mL/kg.
In the case of `NC(N)=NC(=O)c1nc(Cl)c(N)nc1N.NS(=O)(=O)c1cc(S(=O)(=O)O)c(NCc2ccco2)cc1Oc1ccccc1`, the results for the Saluretic activity in the test listed under Rattus norvegicus [1], in the test listed under Rattus norvegicus [3] and in the test filed under Rattus norvegicus [4] were 3.7 m equiv 5hr-1 kg-1, 2.7 m equiv 5hr-1 kg-1 and 0.3 m equiv 5hr-1 kg-1, respectively. Moreover, the Diuretic activity in the test listed under Rattus norvegicus [2] amounted to 1.9 mL/kg.
In the case of `CN(c1ccccc1)c1cc(NCc2ccco2)c(S(=O)(=O)O)cc1S(N)(=O)=O.NC(N)=NC(=O)c1nc(Cl)c(N)nc1N`, the Saluretic activity in the test filed under Rattus norvegicus [1] worked out at 3.5 m equiv 5hr-1 kg-1; in the test filed under Rattus norvegicus [3], 2.3 m equiv 5hr-1 kg-1; in the test filed under Rattus norvegicus [4] it was 0.4 m equiv 5hr-1 kg-1. The compound also registered a Diuretic activity in the test listed under Rattus norvegicus [2] of 3.3 mL/kg.
The matching figures for `NS(=O)(=O)c1cc(S(=O)(=O)[O-])c(Oc2ccccc2)cc1NCc1ccco1.[K+]`: 0.8 m equiv 5hr-1 kg-1, 0.8 m equiv 5hr-1 kg-1, 1 m equiv 5hr-1 kg-1 and 0.8 mL/kg.
The matching figures for `CN(C)S(=O)(=O)c1cc(S(=O)(=O)[O-])c(NCc2ccco2)cc1Oc1ccccc1.[K+]`: 0.3 m equiv 5hr-1 kg-1, 0.7 m equiv 5hr-1 kg-1, 1.1 m equiv 5hr-1 kg-1 and 1.2 mL/kg.
With `NC(CO)(CO)CO.NS(=O)(=O)c1cc(S(=O)(=O)O)c(NCc2ccco2)cc1Oc1ccccc1`, the Saluretic activity amounted to 5.8 m equiv 5hr-1 kg-1 in the test filed under Rattus norvegicus [1], 7.8 m equiv 5hr-1 kg-1 in the test listed under Rattus norvegicus [3] and 2.2 m equiv 5hr-1 kg-1 in the test listed under Rattus norvegicus [4]. The Diuretic activity in the test listed under Rattus norvegicus [2] turned out to be 4.1 mL/kg.

For the origin of these results see ChEMBL document CHEMBL1122273, “5-sulfamoylorthanilic acids, a sulfonamide series with salidiuretic activity” (J Med Chem, 1983).
